MIC and inhibition data for 9 molecules are collected here from ChEMBL document CHEMBL2062386, “Discovery of LFF571: an investigational agent for Clostridium difficile infection” (J Med Chem, 2012).

Common to all, as to format: functional
The subject of one experiment is Enterococcus faecium. The experiment is described as follows: Antibacterial activity against Enterococcus faecium 7130724 by broth microdilution method. (In general: Broth dilution looks for growth in wells or tubes with falling amounts of substance.)
The test system of another experiment is Enterococcus faecalis. The experiment is described as follows: Antibacterial activity against Enterococcus faecalis ATCC 29212 by broth microdilution method. The method, boiled down:
(§1)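 Broth microdilution MICs were run per CLSI M07-A8 (2009). The strain panel included C. difficile ATCC 43255, E. faecalis ATCC 29212 and S. pyogenes ATCC BAA-595.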

In another experiment the test system is Staphylococcus aureus. The experiment is described as follows: Antibacterial activity against Staphylococcus aureus A4.018 by broth microdilution method.
Another experiment has as its system Streptococcus pyogenes. The experiment is described as follows: Antibacterial activity against Streptococcus pyogenes ATCC BAA-595 by broth microdilution method. The method, boiled down: as §1
The nature of experiment [1]: Antibacterial activity against Clostridium difficile ATCC 43255 by broth microdilution method. As to conditions: Clostridioides difficile. The procedure, abridged: as §1
A further experiment concerns Escherichia coli. In words: Inhibition of protein synthesis in Escherichia coli S30 extract at 2 uM after 75 mins by luciferase based luminescence assay relative to GE2270A.

In brackets after ≈: the same amount, converted by molar mass.

Broadly, the MIC is the least concentration at which growth counts as inhibited. One may read the inhibition as how much of the control response was suppressed. Higher therefore signals a strong effect. For the molecule `CNC(=O)C[C@@H]1NC(=O)c2csc(n2)-c2ccc(-c3nc(N(CCCCC(=O)O)C(=O)[C@H]4CC[C@@H](C(=O)O)O4)cs3)nc2-c2csc(n2)-c2csc(n2)[C@H]([C@@H](O)c2ccccc2)NC(=O)CNC(=O)c2nc(sc2COC)[C@H](C(C)C)NC(=O)c2nc1sc2C`, the MIC in the experiment on Enterococcus faecium was greater than 32 µg/mL; against Enterococcus faecalis, greater than 32 µg/mL; with Staphylococcus aureus, greater than 32 µg/mL; against Streptococcus pyogenes, greater than 32 µg/mL; in experiment [1], greater than 4 µg/mL. For the same molecule, 2 µM produced 30% inhibition in the experiment on Escherichia coli.

Regarding `CNC(=O)C[C@@H]1NC(=O)c2csc(n2)-c2ccc(-c3nc(N(CCCCC(=O)O)C(=O)OCC(CCCCC(=O)O)CC(=O)O)cs3)nc2-c2csc(n2)-c2csc(n2)[C@H]([C@@H](O)c2ccccc2)NC(=O)CNC(=O)c2nc(sc2COC)[C@H](C(C)C)NC(=O)c2nc1sc2C` (stereo partly drawn), the MIC is 8 µg/mL (≈ 5.61 µM) against Enterococcus faecium; 8 µg/mL (≈ 5.61 µM) in the experiment with Enterococcus faecalis; 8 µg/mL (≈ 5.61 µM) against Staphylococcus aureus; 32 µg/mL (≈ 22.4 µM) in the experiment on Streptococcus pyogenes; 1 µg/mL (≈ 0.701 µM) in experiment [1]. This molecule also yielded an inhibition at 2 µM with Escherichia coli of 50%.

Regarding `CNC(=O)C[C@@H]1NC(=O)c2csc(n2)-c2ccc(-c3nc(NC(=O)CC[C@@H](CC(=O)O)C(=O)O)cs3)nc2-c2csc(n2)-c2csc(n2)[C@H]([C@@H](O)c2ccccc2)NC(=O)CNC(=O)c2nc(sc2COC)[C@H](C(C)C)NC(=O)c2nc1sc2C`, the MIC is 32 µg/mL (≈ 25.2 µM) in the experiment with Enterococcus faecium; 16 µg/mL (≈ 12.6 µM) in the experiment on Enterococcus faecalis; 32 µg/mL (≈ 25.2 µM) in the experiment on Staphylococcus aureus; greater than 32 µg/mL in the experiment on Streptococcus pyogenes; 4 µg/mL (≈ 3.15 µM) in experiment [1]. This molecule also registered an inhibition at 2 µM in the experiment with Escherichia coli of 30%.

As to `CNC(=O)C[C@@H]1NC(=O)c2csc(n2)-c2ccc(-c3nc(NC(=O)CC[C@H](CC(=O)O)C(=O)O)cs3)nc2-c2csc(n2)-c2csc(n2)[C@H]([C@@H](O)c2ccccc2)NC(=O)CNC(=O)c2nc(sc2COC)[C@H](C(C)C)NC(=O)c2nc1sc2C`, the minimum inhibitory concentration (MIC) in the experiment on Enterococcus faecium is 8 µg/mL (≈ 6.31 µM); in the experiment with Enterococcus faecalis, 4 µg/mL (≈ 3.15 µM); with Staphylococcus aureus it was 8 µg/mL (≈ 6.31 µM); in the experiment on Streptococcus pyogenes it was greater than 32 µg/mL; in experiment [1] it was 4 µg/mL (≈ 3.15 µM). Testing at 2 µM in the experiment with Escherichia coli gave an inhibition of 30%.

With `CNC(=O)C[C@@H]1NC(=O)c2csc(n2)-c2ccc(-c3nc(N(CCCCC(=O)O)C(=O)O[C@]4(CCCCC(=O)O)CC[C@@H](C(=O)O)CC4)cs3)nc2-c2csc(n2)-c2csc(n2)[C@H]([C@@H](O)c2ccccc2)NC(=O)CNC(=O)c2nc(sc2COC)[C@H](C(C)C)NC(=O)c2nc1sc2C`, the MIC is 8 µg/mL (≈ 5.45 µM) against Enterococcus faecium, 4 µg/mL (≈ 2.73 µM) in the experiment with Enterococcus faecalis, 8 µg/mL (≈ 5.45 µM) against Staphylococcus aureus and 16 µg/mL (≈ 10.9 µM) in the experiment on Streptococcus pyogenes. Further, testing at 2 µM with Escherichia coli gave an inhibition of 50%.

On to `CNC(=O)C[C@@H]1NC(=O)c2csc(n2)-c2ccc(-c3nc(N(CCCCC(=O)O)C(=O)N[C@H]4CC[C@H](C(=O)O)CC4)cs3)nc2-c2csc(n2)-c2csc(n2)[C@H]([C@@H](O)c2ccccc2)NC(=O)CNC(=O)c2nc(sc2COC)[C@H](C(C)C)NC(=O)c2nc1sc2C`, for which the MIC against Enterococcus faecium was greater than 32 µg/mL; with Enterococcus faecalis it was 16 µg/mL (≈ 11.7 µM); against Staphylococcus aureus, 16 µg/mL (≈ 11.7 µM); against Streptococcus pyogenes it was 32 µg/mL (≈ 23.4 µM); in experiment [1], 1 µg/mL (≈ 0.732 µM). In the experiment with Escherichia coli, this molecule yielded an inhibition at 2 µM of 30%.

With `CNC(=O)C[C@@H]1NC(=O)c2csc(n2)-c2ccc(-c3nc(N(CCCCC(=O)O)C(=O)NCCCC(=O)O)cs3)nc2-c2csc(n2)-c2csc(n2)[C@H]([C@@H](O)c2ccccc2)NC(=O)CNC(=O)c2nc(sc2COC)[C@H](C(C)C)NC(=O)c2nc1sc2C`, the MIC is greater than 32 µg/mL in the experiment with Enterococcus faecium; greater than 32 µg/mL against Enterococcus faecalis; 32 µg/mL (≈ 24.1 µM) against Staphylococcus aureus; greater than 32 µg/mL in the experiment on Streptococcus pyogenes; 4 µg/mL (≈ 3.02 µM) in experiment [1]. Besides, testing at 2 µM in the experiment with Escherichia coli gave an inhibition of 30%.

As to `CNC(=O)C[C@@H]1NC(=O)c2csc(n2)-c2ccc(-c3nc(N(CCCCC(=O)O)C(=O)OCCC(CCCCC(=O)O)C(=O)O)cs3)nc2-c2csc(n2)-c2csc(n2)[C@H]([C@@H](O)c2ccccc2)NC(=O)CNC(=O)c2nc(sc2COC)[C@H](C(C)C)NC(=O)c2nc1sc2C` (stereo partly drawn), the minimum inhibitory concentration (MIC) with Enterococcus faecium amounted to 16 µg/mL (≈ 11.2 µM); in the experiment with Enterococcus faecalis, 8 µg/mL (≈ 5.61 µM); against Staphylococcus aureus, 16 µg/mL (≈ 11.2 µM); against Streptococcus pyogenes, 32 µg/mL (≈ 22.4 µM); in experiment [1], 0.5 µg/mL (≈ 0.35 µM). Further, testing at 2 µM in the experiment on Escherichia coli gave an inhibition of 50%.

On to `CNC(=O)C[C@@H]1NC(=O)c2csc(n2)-c2ccc(-c3nc(N(CCCC(=O)O)C(=O)CCCCC(=O)O)cs3)nc2-c2csc(n2)-c2csc(n2)[C@H]([C@@H](O)c2ccccc2)NC(=O)CNC(=O)c2nc(sc2COC)[C@H](C(C)C)NC(=O)c2nc1sc2C`, for which the minimum inhibitory concentration (MIC) in the experiment with Enterococcus faecium is 32 µg/mL (≈ 24.4 µM); against Enterococcus faecalis, 32 µg/mL (≈ 24.4 µM); in the experiment with Staphylococcus aureus it was 16 µg/mL (≈ 12.2 µM); with Streptococcus pyogenes, greater than 32 µg/mL; in experiment [1], 2 µg/mL (≈ 1.53 µM). Also, in the experiment with Escherichia coli, 2 µM produced 30% inhibition.
